Experimental data as given in ChEMBL document CHEMBL2331506, “Design, synthesis, antiviral and cytostatic evaluation of novel isoxazolidine nucleotide analogues with a carbamoyl linker” (Bioorg Med Chem, 2013).
The source made the active and inactive calls. The rule behind the calls is not given here.

Experiments:
MDCK = assay: Cytotoxicity against dog MDCK cells assessed as alteration of cell morphology up to 100 uM by microscopic analysis; assay type: cell-based, Canis lupus familiaris
Summary of the method: (§1)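 Uninfected host-cell cultures were exposed to compound and examined by microscopy. Cytotoxicity was expressed as the minimum cytotoxic concentration (MCC) causing a microscopically detectable alteration of normal cell morphology.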

[1] = Cytotoxicity against cat CRFK cells assessed as alteration of cell morphology up to 100 uM by microscopic analysis; assay type: cell-based, Felis catus; summary of the method: as §1
Vero = assay: Cytotoxicity against african green monkey Vero cells assessed as alteration of cell morphology up to 100 uM by microscopic analysis; assay type: cell-based; conditions: chlorocebus sabaeus; summary of the method: as §1
HeLa = assay: Cytotoxicity against human HeLa cells assessed as alteration of cell morphology up to 100 uM by microscopic analysis; assay type: cell-based; summary of the method: as §1
HEL = assay: Cytotoxicity against human HEL cells assessed as alteration of cell morphology up to 100 uM by microscopic analysis; assay type: cell-based; summary of the method: as §1
[2] = system: Human immunodeficiency virus 2; assay: Antiviral activity against Human immunodeficiency virus 2 ROD infected in human CEM cells assessed as reduction of virus-induced giant cell formation at 250 uM after 4 to 5 days; assay type: functional, organism-based; conditions: CCRF-CEM
Summary of the method: (§2)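 CEM cells at 3 × 10^5 cells/mL were infected with HIV at 100 CCID50 per mL in the presence of compound dilutions. They were held 4–5 days at 37 °C in humidified CO2. Syncytium (giant cell) formation was scored microscopically, and EC50 was taken as the concentration inhibiting giant cell formation by 50%.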

[3] = system: Human immunodeficiency virus 1; assay: Antiviral activity against Human immunodeficiency virus 1 3B infected in human CEM cells assessed as reduction of virus-induced giant cell formation at 250 uM after 4 to 5 days; assay type: functional, organism-based; conditions: CCRF-CEM; summary of the method: as §2
Feline coronavirus = assay: Antiviral activity against Feline coronavirus infected in cat CRFK cells assessed as reduction of virus-induced cytopathogenicity at 250 uM; assay type: functional, organism-based
Felid alphaherpesvirus 1 = assay: Antiviral activity against Feline herpes virus infected in cat CRFK cells assessed as reduction of virus-induced cytopathogenicity at 250 uM; assay type: functional, organism-based
Influenza B virus = assay: Antiviral activity against Influenza B virus infected in dog MDCK cells assessed as reduction of virus-induced cytopathogenicity at 250 uM; assay type: functional, organism-based
Summary of the method: (§3)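 Confluent cell monolayers were infected with 100 CCID50 of virus while exposed to varying compound concentrations. Cytopathicity was scored once it was complete in untreated infected controls. EC50 was taken as the concentration that reduced virus-induced cytopathogenicity by 50%.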

Influenza A virus [4] = assay: Antiviral activity against Influenza A virus H3N2 infected in dog MDCK cells assessed as reduction of virus-induced cytopathogenicity at 250 uM; assay type: functional, organism-based; summary of the method: as §3
Influenza A virus [5] = assay: Antiviral activity against Influenza A virus H1N1 infected in dog MDCK cells assessed as reduction of virus-induced cytopathogenicity at 250 uM; assay type: functional, organism-based; summary of the method: as §3
Punta Toro virus = assay: Antiviral activity against Punta Toro virus infected in african green monkey Vero cells assessed as reduction of virus-induced cytopathogenicity at 250 uM; assay type: functional, organism-based
Summary of the method: (§4)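 Confluent monolayers (HEL fibroblasts, Vero, or HeLa cells as listed) were infected with 100 CCID50 of virus in the presence of varying compound concentrations. Virus-induced cytopathicity or plaque formation was scored once cytopathicity was complete in untreated infected controls. EC50 was taken as the concentration reducing cytopathogenicity or plaque formation by 50%.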

Sindbis virus = assay: Antiviral activity against Sindbis virus infected in african green monkey Vero cells assessed as reduction of virus-induced cytopathogenicity at 250 uM; assay type: functional, organism-based; summary of the method: as §4
Coxsackievirus B4 = assay: Antiviral activity against Coxsackievirus B4 infected in african green monkey Vero cells assessed as reduction of virus-induced cytopathogenicity at 250 uM; assay type: functional, organism-based; summary of the method: as §4
[6] = system: Mammalian orthoreovirus 1; assay: Antiviral activity against Reovirus 1 infected in african green monkey Vero cells assessed as reduction of virus-induced cytopathogenicity at 250 uM; assay type: functional, organism-based; summary of the method: as §4
Human respirovirus 3 = assay: Antiviral activity against Parainfluenza virus 3 infected in african green monkey Vero cells assessed as reduction of virus-induced cytopathogenicity at 250 uM; assay type: functional, organism-based; summary of the method: as §4
[7] = system: Respiratory syncytial virus; assay: Antiviral activity against Respiratory syncytial virus long infected in human HeLa cells assessed as reduction of virus-induced cytopathogenicity at 250 uM; assay type: functional, organism-based; summary of the method: as §4
[8] = system: Vesicular stomatitis virus; assay: Antiviral activity against Vesicular stomatitis virus infected in human HeLa cells assessed as reduction of virus-induced cytopathogenicity at 250 uM; assay type: functional, organism-based; summary of the method: as §3
Human alphaherpesvirus 1 [9] = assay: Antiviral activity against thymidine kinase-deficient, ACV-resistant Herpes simplex virus 1 KOS infected in human HEL cells assessed as reduction of virus-induced cytopathogenicity at 250 uM; assay type: functional, organism-based; summary of the method: as §3
[10] = system: Vesicular stomatitis virus; assay: Antiviral activity against Vesicular stomatitis virus infected in human HEL cells assessed as reduction of virus-induced cytopathogenicity at 250 uM; assay type: functional, organism-based; summary of the method: as §3
Human alphaherpesvirus 2 = assay: Antiviral activity against Herpes simplex virus 2 G infected in human HEL cells assessed as reduction of virus-induced cytopathogenicity at 250 uM; assay type: functional, organism-based; conditions: strain G; summary of the method: as §4
Human alphaherpesvirus 1 [11] = assay: Antiviral activity against Herpes simplex virus 1 KOS infected in human HEL cells assessed as reduction of virus-induced cytopathogenicity at 250 uM; assay type: functional, organism-based; summary of the method: as §4

Row | SMILES | Activity (MDCK) | Activity [1] | Activity (Vero) | Activity (HeLa) | Activity (HEL) | inhibition [2] | inhibition [3] | inhibition (Feline coronavirus) | inhibition (Felid alphaherpesvirus 1) | inhibition (Influenza B virus) | inhibition (Influenza A virus [4]) | inhibition (Influenza A virus [5]) | inhibition (Punta Toro virus) | inhibition (Sindbis virus) | inhibition (Coxsackievirus B4) | inhibition [6] | inhibition (Human respirovirus 3) | inhibition [7] | inhibition [8] | inhibition (Human alphaherpesvirus 1 [9]) | also measured
1 | CCOP(=O)(OCC)[C@H]1C[C@H](C(=O)Nc2ccc([N+](=O)[O-])cc2)ON1C (mixture of isomers) | Non-toxic | Non-toxic | Non-toxic | Non-toxic | Non-toxic | inactive | inactive | inactive | inactive | inactive | inactive | inactive | inactive | inactive | inactive | inactive | inactive | inactive | inactive | inactive | inhibition [10]: inactive; inhibition (Human alphaherpesvirus 2): inactive; inhibition (Human alphaherpesvirus 1 [11]): inactive
2 | CCOP(=O)(OCC)[C@@H]1C[C@H](C(=O)Nc2cc(OC)c(OC)cc2C(C)=O)ON1C (mixture of isomers) | Non-toxic | Non-toxic | Non-toxic | Non-toxic | Non-toxic | inactive | inactive | inactive | inactive | inactive | inactive | inactive | inactive | inactive | inactive | inactive | inactive | inactive | inactive | inactive | inhibition [10]: inactive; inhibition (Human alphaherpesvirus 2): inactive; inhibition (Human alphaherpesvirus 1 [11]): inactive
3 | CCOP(=O)(OCC)[C@H]1C[C@H](C(=O)Nc2cc(OC)c(OC)cc2C(C)=O)ON1C (mixture of isomers) | Non-toxic | Non-toxic | Non-toxic | Non-toxic | Non-toxic | inactive | inactive | inactive | inactive | inactive | inactive | inactive | inactive | inactive | inactive | inactive | inactive | inactive | inactive | inactive | inhibition [10]: inactive; inhibition (Human alphaherpesvirus 2): inactive; inhibition (Human alphaherpesvirus 1 [11]): inactive
4 | CCOP(=O)(OCC)[C@@H]1C[C@H](C(=O)Nc2ccccc2Br)ON1C (mixture of isomers) | Non-toxic | Non-toxic | Non-toxic | Non-toxic | Non-toxic | inactive | inactive | inactive | inactive | inactive | inactive | inactive | inactive | inactive | inactive | inactive | inactive | inactive | inactive | inactive | inhibition [10]: inactive; inhibition (Human alphaherpesvirus 2): inactive; inhibition (Human alphaherpesvirus 1 [11]): inactive
5 | CCOP(=O)(OCC)[C@@H]1C[C@H](C(=O)Nc2cccc(C)c2)ON1C (mixture of isomers) | Non-toxic | Non-toxic | Non-toxic | Non-toxic | Non-toxic | inactive | inactive | inactive | inactive | inactive | inactive | inactive | inactive | inactive | inactive | inactive | inactive | inactive | inactive | inactive | inhibition [10]: inactive; inhibition (Human alphaherpesvirus 2): inactive; inhibition (Human alphaherpesvirus 1 [11]): inactive
6 | CCOP(=O)(OCC)[C@H]1C[C@H](C(=O)Nc2ccc(C#N)cc2)ON1C (racemic) | Non-toxic | Non-toxic | Non-toxic | Non-toxic | Non-toxic | inactive | inactive | inactive | inactive | inactive | inactive | inactive | inactive | inactive | inactive | inactive | inactive | inactive | inactive | inactive | inhibition [10]: inactive; inhibition (Human alphaherpesvirus 2): inactive; inhibition (Human alphaherpesvirus 1 [11]): inactive
7 | CCOP(=O)(OCC)[C@@H]1C[C@H](C(=O)Nc2ccccc2[N+](=O)[O-])ON1C (mixture of isomers) | Non-toxic | Non-toxic | Non-toxic | Non-toxic | Non-toxic | inactive | inactive | inactive | inactive | inactive | inactive | inactive | inactive | inactive | inactive | inactive | inactive | inactive | inactive | inactive | inhibition [10]: inactive; inhibition (Human alphaherpesvirus 2): inactive; inhibition (Human alphaherpesvirus 1 [11]): inactive
8 | CCOP(=O)(OCC)[C@@H]1C[C@H](C(=O)Nc2ccc(C)cc2)ON1C (mixture of isomers) | Non-toxic | Non-toxic | Non-toxic | Non-toxic | Non-toxic | inactive | inactive | inactive | inactive | inactive | inactive | inactive | inactive | inactive | inactive | inactive | inactive | inactive | inactive | inactive | inhibition [10]: inactive; inhibition (Human alphaherpesvirus 2): inactive; inhibition (Human alphaherpesvirus 1 [11]): inactive
